The results in this text go back to ChEMBL document CHEMBL4118273, “Design, Synthesis, and Biological Evaluation of Pyrimido[4,5- d]pyrimidine-2,4(1 H,3 H)-diones as Potent and Selective Epidermal Growth Factor Receptor (EGFR) Inhibitors against L858R/T790M Resistance Mutation” (J Med Chem, 2018).

pIC50: −log10 of the molar value. Converted amounts (≈) assume the structure as drawn.

Series [1] deals with T1, Epidermal growth factor receptor (Homo sapiens, UniProt P00533). Description: Inhibition of recombinant human GST-tagged EGFR (668 to 1210 residues) expressed in baculovirus expression system using Poly(Glu,Tyr)4:1 as substrate after 1 hr by ELISA. In general terms: In an ELISA, binding on a coated surface is turned into a signal by an enzyme label.
T1 sequence (P00533 whole entry, the tested form may be a part): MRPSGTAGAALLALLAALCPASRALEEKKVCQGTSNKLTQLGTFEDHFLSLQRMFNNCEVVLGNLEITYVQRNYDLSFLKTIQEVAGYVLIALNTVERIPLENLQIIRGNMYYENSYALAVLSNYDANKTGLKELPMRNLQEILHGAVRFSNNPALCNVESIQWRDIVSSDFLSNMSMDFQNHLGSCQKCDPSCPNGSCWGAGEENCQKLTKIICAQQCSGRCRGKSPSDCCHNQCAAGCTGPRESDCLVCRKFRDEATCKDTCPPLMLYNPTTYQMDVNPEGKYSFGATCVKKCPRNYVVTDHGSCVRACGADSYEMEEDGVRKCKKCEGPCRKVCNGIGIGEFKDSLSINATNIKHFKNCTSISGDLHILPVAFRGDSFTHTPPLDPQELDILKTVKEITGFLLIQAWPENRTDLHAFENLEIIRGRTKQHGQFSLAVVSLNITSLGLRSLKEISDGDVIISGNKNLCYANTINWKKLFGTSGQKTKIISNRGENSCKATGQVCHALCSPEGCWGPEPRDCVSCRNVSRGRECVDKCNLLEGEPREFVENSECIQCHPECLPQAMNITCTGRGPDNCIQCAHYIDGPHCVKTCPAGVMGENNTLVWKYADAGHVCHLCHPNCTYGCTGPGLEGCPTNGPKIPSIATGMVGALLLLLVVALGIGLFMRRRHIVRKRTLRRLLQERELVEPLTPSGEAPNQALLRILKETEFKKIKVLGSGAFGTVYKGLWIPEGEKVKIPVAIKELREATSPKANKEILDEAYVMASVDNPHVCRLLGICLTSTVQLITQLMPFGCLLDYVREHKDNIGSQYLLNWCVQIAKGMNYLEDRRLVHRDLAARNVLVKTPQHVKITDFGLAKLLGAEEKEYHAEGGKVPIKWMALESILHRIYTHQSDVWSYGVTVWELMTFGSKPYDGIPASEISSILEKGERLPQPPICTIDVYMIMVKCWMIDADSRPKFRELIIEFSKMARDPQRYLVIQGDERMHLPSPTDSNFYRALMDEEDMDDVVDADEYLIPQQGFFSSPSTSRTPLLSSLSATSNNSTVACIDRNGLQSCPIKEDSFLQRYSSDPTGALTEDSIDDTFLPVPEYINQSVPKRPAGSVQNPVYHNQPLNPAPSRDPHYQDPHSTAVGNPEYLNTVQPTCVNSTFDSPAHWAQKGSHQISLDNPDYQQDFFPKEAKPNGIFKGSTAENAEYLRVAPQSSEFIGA
Series [2] deals with Epidermal growth factor receptor (Homo sapiens, UniProt P00533, L858R/T790M). Description: Inhibition of recombinant human GST-tagged EGFR L858R/T790M double mutant expressed in baculovirus expression system using Poly(Glu,Tyr)4:1 as substrate after 1 hr by ELISA.
Sequence of Epidermal growth factor receptor (Homo sapiens, UniProt P00533, L858R/T790M) (P00533 25-1210 T790M/L858R limits assumed): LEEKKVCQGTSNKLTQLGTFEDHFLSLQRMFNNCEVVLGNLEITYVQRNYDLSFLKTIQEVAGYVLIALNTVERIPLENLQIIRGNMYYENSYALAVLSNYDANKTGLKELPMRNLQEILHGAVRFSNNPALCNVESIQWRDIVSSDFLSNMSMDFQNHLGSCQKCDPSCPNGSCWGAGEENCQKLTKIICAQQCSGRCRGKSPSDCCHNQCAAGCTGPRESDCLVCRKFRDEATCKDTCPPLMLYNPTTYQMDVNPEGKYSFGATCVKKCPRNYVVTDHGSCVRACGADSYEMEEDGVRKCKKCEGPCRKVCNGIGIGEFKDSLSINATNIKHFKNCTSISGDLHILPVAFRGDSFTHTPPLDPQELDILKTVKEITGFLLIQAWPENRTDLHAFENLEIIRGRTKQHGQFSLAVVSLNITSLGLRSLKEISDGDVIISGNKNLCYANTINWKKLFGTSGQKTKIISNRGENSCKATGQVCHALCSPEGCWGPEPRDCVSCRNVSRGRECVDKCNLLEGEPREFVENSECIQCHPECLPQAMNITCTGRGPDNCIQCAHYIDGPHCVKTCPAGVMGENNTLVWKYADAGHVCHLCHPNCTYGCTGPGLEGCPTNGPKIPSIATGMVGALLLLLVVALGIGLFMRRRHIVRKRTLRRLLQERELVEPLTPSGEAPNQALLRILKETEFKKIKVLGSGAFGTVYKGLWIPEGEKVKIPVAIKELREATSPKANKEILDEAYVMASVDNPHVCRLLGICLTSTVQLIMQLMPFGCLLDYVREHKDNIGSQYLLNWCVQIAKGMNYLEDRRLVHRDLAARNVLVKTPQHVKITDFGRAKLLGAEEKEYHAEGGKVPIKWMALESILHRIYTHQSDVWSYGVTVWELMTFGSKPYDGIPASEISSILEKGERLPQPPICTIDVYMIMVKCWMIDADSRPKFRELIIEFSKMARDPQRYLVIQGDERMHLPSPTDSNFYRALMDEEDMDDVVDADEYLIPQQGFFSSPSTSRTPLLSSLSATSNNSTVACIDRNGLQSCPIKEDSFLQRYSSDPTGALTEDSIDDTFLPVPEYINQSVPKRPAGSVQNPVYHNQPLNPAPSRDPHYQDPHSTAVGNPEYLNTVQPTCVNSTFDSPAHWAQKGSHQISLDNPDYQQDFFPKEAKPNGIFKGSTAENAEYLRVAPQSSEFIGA
Series [3] concerns A-431. As to the kind of experiment: Cytotoxicity against human A431 cells harboring wild type EGFR assessed as reduction in cell viability after 72 hrs by SRB assay. Format: cell-based. Conditions: A-431, 72 h. The procedure, abridged: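 Cell growth inhibition measured by sulforhodamine B colorimetric assay in H1975 (EGFR L858R/T790M) and A431 (overexpressed wild-type EGFR) cells; IC50 values are means ± SD of at least three independent determinations. Selectivity is taken as the A431:H1975 IC50 ratio.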
In general terms: The SRB assay estimates cell density from bound dye.

Series [4] in a line: Aqueous solubility in pH 7.4 PBS buffer by UV-Visible spectrophotometric method. The format is physicochemical. The procedure, abridged: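 Solubility determined in 0.1 M PBS, pH 7.4, by UV-visible spectrophotometry.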
Series [5] concerns the target T1, Epidermal growth factor receptor. Description: Inhibition of wild type EGFR in EGF-stimulated human A431 cells assessed as reduction in Akt phosphorylation at Ser-473 residue up to 1000 nM by Western blot method. Summed up:
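A431 cells lysed in Tris-HCl pH 6.8 buffer with DTT, SDS and glycerol; equal protein amounts resolved on 8% SDS-PAGE, transferred to nitrocellulose and probed for p-EGFR (Y1068), total EGFR, p-AKT (Ser473), total AKT and GAPDH.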

Series [6] can be described thus: Efflux ratio of apparent permeability from apical to basolateral side in MDCK2 cells at 2 uM after 2.5 hrs by LC-MS/MS method. The format is ADME, cell-based, Canis lupus familiaris, MDCK-II. The following applies: dog, MDCK.
A short description of series [7]: Half life in human liver microsomes at 0.1 uM after 60 mins in presence of NADPH by LC-MS/MS analysis. Format: ADME, microsome. Summed up: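 Human or mouse liver microsomes (0.33 mg/mL protein) in 0.1 M Tris/HCl pH 7.4 with 5 mM MgCl2, 1 mM NADPH, 0.01% DMSO and 0.005% BSA; test compound at 0.1 µM final, 37 °C for 60 min. Aliquots at 0, 7, 17, 30 and 60 min quenched by methanol precipitation, centrifuged and analysed by LC-MS/MS.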
A general note: Liver microsomes are a subcellular fraction often used to study metabolism.

Series [8] is described as follows: Cmax in ICR mouse at 1 mg/kg, iv by LC-MS/MS analysis. The format is ADME, organism-based. Details: dose 1 mg/kg, route intravenous. Conditions: in vivo.
Series [9] can be described thus: Apparent volume of distribution in ICR mouse at 1 mg/kg, iv by LC-MS/MS analysis. The format is ADME, organism-based. Conditions: in vivo, read-out: Vz.
Series [10] can be described thus: Clearance in ICR mouse at 1 mg/kg, iv by LC-MS/MS analysis. Format: ADME, organism-based. The following applies: in vivo.
A short description of series [11]: Half life in ICR mouse at 10 mg/kg, po by LC-MS/MS analysis. The format is ADME, organism-based. Conditions: in vivo.
For series [12], the system named is A-431. As to the kind of experiment: Growth inhibition of human A431 cells xenografted in Balb/c mouse at 50 mg/kg/day, po for 14 days measured every 2 to 3 days during compound dosing relative to control. Format: organism-based. The following applies: A-431, po, read-out: GI. The procedure, abridged: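 BALB/c mice, 4–6 weeks old, implanted subcutaneously in the right flank with about 2 × 10^6 H1975 or A431 cells grown in RPMI-1640 with 10% FBS. At 200–400 mm3 tumors, mice were randomized (six/group) and dosed orally once daily with vehicle or inhibitor for 14 days. Caliper volumes, V = L×W²/2, were taken every 2–3 days; means ± SEM, Student's t test vs vehicle.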

The subject of series [13] is Mus musculus. As to the kind of experiment: Toxicity in Balb/c mouse xenografted with human NCI-H1975 cells assessed as body weight loss at 50 mg/kg/day, po once daily for 14 days measured every 2 to 3 days during compound dosing. Format: organism-based. The following applies: in vivo. The procedure, abridged: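 A431 or H1975 cells were grown in RPMI-1640 with 10% FBS, and about 2 × 10^6 cells were implanted subcutaneously in the right flank of 4–6-week-old BALB/c mice. At 200–400 mm³, mice were randomized to vehicle or treated groups (n = 6). Dosing was oral, once daily, for 14 days. Body weights were recorded every 2–3 days.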

Broadly, the pIC50 is −log10 of the IC50, conventionally taken in molar units. The term solubility denotes how much of the substance goes into solution per volume. Read a high solubility as a readily soluble substance. In general, efflux ratio refers to a quotient of directional permeabilities that is used to spot active efflux. The term half-life denotes the time needed for the level to fall by half in the phase considered. Broadly, the Cmax is the maximum level reached in the sampled fluid or tissue. As usually defined, the clearance is a measure of how efficiently the substance is removed, as volume per time. Read a low clearance as inefficient removal. Consider `C=CC(=O)Nc1cccc(-n2c(=O)n(C(C)C)c(=O)c3cnc(Nc4ccc(N5CCN(C)CC5)cc4OC)nc32)c1`, for which the figures for the negative-log IC50 (pIC50) in series [1], in series [2] and in series [3] were 7.10, 9.52 and 5.81, respectively. For the same compound, the solubility in series [4] was found to be 262 µg/mL (≈ 459 µM). For the same compound, the “inhibition (INH)” value in series [5] is given as “Not Active”. The efflux ratio at 2.5 h, 2 µM in series [6] was 9.1. Further, the half-life at 0.1 µM in series [7] is 1.42 h. For the same compound, in series [8], the Cmax stood at 311 ng/mL. Besides, in [9], the Vd worked out at 4.53 L/kg. In series [10], this compound showed a clearance of 89.5 mL/min/kg. The same compound gave a half-life in series [11] of 1.1 h. Besides, the inhibition at 50 mg/kg in series [12] stood at 37%. In [13], the Activity result is “Non-Toxic”.
